Results published in ChEMBL document CHEMBL1629656, “Oritavancin kills stationary-phase and biofilm Staphylococcus aureus cells in vitro” (Antimicrob Agents Chemother, 2009).
≈ marks a conversion by molar mass, not a printed value. Calls of active or inactive are those of the source. The rule behind the calls is not given here.

Legend:
[1] = tested on: Staphylococcus aureus; assay: Antimicrobial activity against exponential-phase methicillin-sensitive Staphylococcus aureus ATCC 29213 grown on nutrient-depleted CAMHB medium assessed as membrane depolarization after 30 mins using DiSC3(5) dye based fluorescence spectrophotometry; format: functional, organism-based
[2] = tested on: Staphylococcus aureus; assay: Antimicrobial activity against stationary-phase methicillin-sensitive Staphylococcus aureus ATCC 29213 grown on nutrient-depleted CAMHB medium assessed as membrane depolarization after 30 mins using DiSC3(5) dye based fluorescence spectrophotometry; format: functional, organism-based
[3] = tested on: Staphylococcus aureus; assay: Bactericidal activity against methicillin-sensitive Staphylococcus aureus assessed as log reduction in bacterial load within 15 to 120 mins; format: functional
[4] = tested on: Staphylococcus aureus; assay: Bactericidal activity against stationary-phase methicillin-sensitive Staphylococcus aureus ATCC 29213 grown on nutrient-depleted CAMHB medium assessed as log reduction in bacterial count at 0.5 ug/ml after 24 hrs by time kill analysis; format: functional
[5] = tested on: Staphylococcus aureus; assay: Bactericidal activity against exponential-phase methicillin-sensitive Staphylococcus aureus ATCC 29213 grown on nutrient-depleted CAMHB medium at 0.5 ug/ml after 24 hrs by time kill analysis; format: functional, organism-based
[6] = tested on: Staphylococcus aureus; assay: Bactericidal activity against exponential-phase methicillin-sensitive Staphylococcus aureus ATCC 29213 grown on nutrient-depleted CAMHB medium at 16 ug/ml after 24 hrs by time kill analysis; format: functional, organism-based
[7] = tested on: Staphylococcus aureus; assay: Bactericidal activity against exponential-phase methicillin-sensitive Staphylococcus aureus ATCC 29213 grown on nutrient-depleted CAMHB medium at 4 ug/ml after 24 hrs by time kill analysis; format: functional, organism-based
[8] = tested on: Staphylococcus aureus; assay: Bactericidal activity against stationary-phase methicillin-resistant Staphylococcus aureus ATCC 33591 grown on nutrient-depleted CAMHB medium after 24 hrs by time kill analysis; format: functional, organism-based
How it was run: (§1)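 Overnight stationary-phase cultures inoculated at ~10^7 CFU/ml into strain-matched spent CAMHB (pH 7.0, filter-sterilized). Oritavancin was kept at 0.002% polysorbate 80; daptomycin wells had 50 μg/ml CaCl2. Incubation at 37°C, 225 rpm. Samples were charcoal-quenched (25 mg/ml) before plating; points are means of duplicates. Bactericidal means ≥3-log drop at 24 h versus inoculum. ≥3 repeats.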

[9] = tested on: Staphylococcus aureus; assay: Bactericidal activity against stationary-phase methicillin-resistant Staphylococcus aureus ATCC 33591 grown on nutrient-depleted CAMHB medium assessed as reduction in bacterial count at 0.5 ug/ml after 24 hrs by time kill analysis; format: functional; how it was run: as §1
[10] = tested on: Staphylococcus aureus; assay: Antimicrobial activity against stationary-phase methicillin-sensitive Staphylococcus aureus ATCC 29213 grown on nutrient-depleted CAMHB medium assessed as membrane permeability after 30 mins by propidium iodide staining-based fluorescence spectrophotometry; format: functional, organism-based
[11] = tested on: Staphylococcus aureus; assay: Antimicrobial activity against exponential-phase methicillin-sensitive Staphylococcus aureus ATCC 29213 grown on nutrient-depleted CAMHB medium assessed as membrane permeability after 30 mins by propidium iodide staining-based fluorescence spectrophotometry; format: functional, organism-based
[12] = tested on: Staphylococcus aureus; assay: Bactericidal activity against exponential-phase methicillin-sensitive Staphylococcus aureus ATCC 29213 assessed as log reduction in bacterial count at 16 ug/ml within 15 mins by time kill analysis; format: functional
How it was run: (§2)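 Short (2-h) time-kill of ATCC 29213 at OD600 0.005 (~10^6 CFU/ml) in 10 mM HEPES-Cl pH 7.5 with 50 μg/ml CaCl2. Exponential cells had 5 mM glucose and stationary cells none. Oritavancin was tested without polysorbate 80; viable counts were taken by serial dilution plating. Three repeats; one shown.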

[13] = tested on: Staphylococcus aureus; assay: Bactericidal activity against exponential-phase methicillin-sensitive Staphylococcus aureus ATCC 29213 assessed as log reduction in bacterial count at 4 ug/ml within 2 hrs by time kill analysis; format: functional
[14] = tested on: Staphylococcus aureus; assay: Bactericidal activity against stationary-phase methicillin-sensitive Staphylococcus aureus ATCC 29213 assessed as log reduction in bacterial count at 4 ug/ml within 2 hrs by time kill analysis; format: functional
[15] = tested on: Staphylococcus aureus; assay: Bactericidal activity against stationary-phase methicillin-sensitive Staphylococcus aureus ATCC 29213 assessed as log reduction in bacterial count at 16 ug/ml within 2 hrs by time kill analysis; format: functional; how it was run: as §2
[16] = tested on: Staphylococcus aureus; assay: Inhibition of cell division in stationary-phase methicillin-resistant Staphylococcus aureus ATCC 43300 assessed as absence of appearance of septal midline at 1 ug/ml by transmission electron microscopy; format: functional, organism-based
How it was run: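 Stationary-phase MRSA ATCC 43300 (5 × 10^7 CFU/ml) exposed for 3 h in nutrient-depleted CAMHB. Cells were fixed in 2.5% glutaraldehyde, post-fixed in 2% osmium tetroxide and en bloc stained with uranyl acetate. Samples were ethanol-dehydrated, embedded in LR White, thin-sectioned, and stained with uranyl acetate/lead citrate. Septa were viewed by TEM at 100 kV.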

[17] = tested on: Staphylococcus aureus; assay: Antimicrobial activity against methicillin-sensitive Staphylococcus aureus ATCC 29213 planktonic cells by broth microdilution method; format: functional
How it was run: (§3)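 Planktonic MIC read in the MBEC system against cells shed from 24-h peg biofilms (grown in tryptic soy broth, 37°C, 150 rpm), after 24-h exposure to serially diluted drug in CAMHB without polysorbate 80. Ranges come from ≥3 independent experiments.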

[18] = tested on: Staphylococcus aureus; assay: Antimicrobial activity against methicillin-resistant Staphylococcus aureus ATCC 33591 planktonic cells by broth microdilution method; format: functional; how it was run: as §3
[19] = tested on: Staphylococcus aureus; assay: Antimicrobial activity against vancomycin-resistant Staphylococcus aureus isolate VRS5 planktonic cells by broth microdilution method; format: functional; how it was run: as §3
[20] = tested on: Staphylococcus aureus; assay: Antimicrobial activity against methicillin-sensitive Staphylococcus aureus ATCC 29213 assessed as inhibition of bacterial biofilm formation after 1 hr by serial dilution method; format: functional
[21] = tested on: Staphylococcus aureus; assay: Antimicrobial activity against methicillin-sensitive Staphylococcus aureus ATCC 29213 assessed as inhibition of biofilm formation after 24 hrs by serial dilution method; format: functional
How it was run: (§4)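 24-h biofilms grown on MBEC peg lids from 10^7 CFU/ml inocula in tryptic soy broth at 37°C, 150 rpm. After a saline wash, pegs were exposed for 24 h to serially diluted drug in CAMHB with no polysorbate 80. Pegs were washed, sonicated 5 min into CAMHB recovery plates and incubated 24 h; MBEC is the lowest sterilizing concentration. Ranges come from ≥3 independent experiments.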

[22] = tested on: Staphylococcus aureus; assay: Antimicrobial activity against methicillin-resistant Staphylococcus aureus ATCC 33591 assessed as inhibition of biofilm formation after 24 hrs by serial dilution method; format: functional; how it was run: as §4
[23] = tested on: Staphylococcus aureus; assay: Bactericidal activity against stationary-phase vancomycin-resistant Staphylococcus aureus isolate VRS5 after 24 hrs by time kill analysis; format: functional, organism-based; how it was run: as §1
[24] = tested on: Homo sapiens; assay: fCmin in human at 200 […]; format: ADME, organism-based; details: in vivo
[25] = tested on: Staphylococcus aureus; assay: Antimicrobial activity against 4.6 X 10^6 CFU/peg methicillin-susceptible Staphylococcus aureus ATCC 29213 planktonic cells by broth microdilution method
[26] = tested on: Staphylococcus aureus; assay: Antimicrobial activity against 4.6 X 10^6 CFU/peg methicillin-susceptible Staphylococcus aureus ATCC 29213 assessed as inhibition of biofilm formation after 24 hrs by serial dilution method
[27] = tested on: Staphylococcus aureus; assay: Bactericidal activity against stationary-phase vancomycin-resistant Staphylococcus aureus isolate VRS5 grown on nutrient-depleted CAMHB medium assessed as log reduction in bacterial count at 4 ug/ml after 24 hrs by time kill analysis

What does the source list for `CN[C@H](CC(C)C)C(=O)N[C@H]1C(=O)N[C@@H](CC(N)=O)C(=O)N[C@H]2C(=O)N[C@H]3C(=O)N[C@H](C(=O)N[C@H](C(=O)O)c4cc(O)cc(O)c4-c4cc3ccc4O)[C@H](O[C@H]3C[C@](C)(N)[C@@H](O)[C@H](C)O3)c3ccc(c(Cl)c3)Oc3cc2cc(c3O[C@@H]2O[C@H](CO)[C@@H](O)[C@H](O)[C@H]2O[C@H]2C[C@](C)(NCc3ccc(-c4ccc(Cl)cc4)cc3)[C@@H](O)[C@H](C)O2)Oc2ccc(cc2Cl)[C@H]1O` [ORITAVANCIN]?
Activity [1]: Dose-dependent effect; Activity [2]: Dose-dependent effect; FC [3]: >=3; FC [4]: 2.9; Activity [5]: Active; Activity [6]: Active; Activity [7]: Active; Activity [8]: Dose-dependent effect; fold change (FC) [9]: 0.4; Activity [10]: Dose-dependent effect; Activity [11]: Dose-dependent effect; FC [12]: 3.2; FC [13]: 2.9; FC [14]: 0.9; FC [15]: 1.5; inhibition [16]: Active; MIC [17]: 2 µg/mL (≈ 1.12 µM); MIC [18]: 0.5 µg/mL (≈ 0.279 µM); MIC [19]: 2 µg/mL (≈ 1.12 µM); MBEC [20]: 4 µg/mL; MBEC [21]: 2 µg/mL; MBEC [22]: 0.5 µg/mL; Activity [23]: Dose-dependent effect; fCmin [24]: 0.5 µg/mL; MIC [25]: 4 µg/mL (≈ 2.23 µM); MBEC [26]: 8 µg/mL; FC [27]: 2.2
